For five molecules, ΔTm and Activity results are on record in ChEMBL document CHEMBL1944514, “Fluorescence detection of single nucleotide polymorphisms using nucleic acid probe containing tricyclic base-linked acyclonucleoside” (Bioorg Med Chem Lett, 2012).

Calls of active or inactive are those of the source. No cut-off for these calls is given here.

Common to all, as to assay type: nucleic-acid assay
The test system of assay [1] is Nucleic Acid. In words: Binding affinity to 3'-r(CUUCCAGUUACAUAGAGA)-5' RNA assessed as change in melting temperature by spectrophotometry.
Assay [2] has as its system Nucleic Acid. In words: Binding affinity to 3'-r(CUUCCAGUUGCAUAGAGA)-5' RNA assessed as change in melting temperature by spectrophotometry.
In assay [3] the test system is Nucleic Acid. Briefly: Binding affinity to 3'-r(CUUCCAGUUCCAUAGAGA)-5' RNA assessed as change in melting temperature by spectrophotometry.
Assay [4] relates to Nucleic Acid. Briefly: Binding affinity to 3'-r(CUUCCAGUUUCAUAGAGA)-5' RNA assessed as change in melting temperature by spectrophotometry.
The subject of assay [5] is Nucleic Acid. Briefly: Binding affinity to 3'-r(CUUCCAGUUACAUAGAGA)-5' RNA assessed as fluorescence quenching by spectrophotometry.
Assay [6] deals with Nucleic Acid. In words: Binding affinity to 3'-r(CUUCCAGUUGCAUAGAGA)-5' RNA assessed as fluorescence quenching by spectrophotometry.
In assay [7] the test system is Nucleic Acid. In words: Binding affinity to 3'-r(CUUCCAGUUCCAUAGAGA)-5' RNA assessed as fluorescence quenching by spectrophotometry.
In assay [8] the test system is Nucleic Acid. Briefly: Binding affinity to 3'-r(CUUCCAGUUUCAUAGAGA)-5' RNA assessed as fluorescence quenching by spectrophotometry.
The subject of assay [9] is Nucleic Acid. Briefly: Binding affinity to 3'-r(CUUCCAGUUACAUAGAGA)-5' RNA assessed as fluorescence quenching measured post UV-irradiation by visual analysis. The essentials:
(§1)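 Solutions of the N-containing probe/RNA target duplex in Tm buffer were irradiated with a handheld UV lamp at 254, 302 or 365 nm. The emitted colour was judged by eye from photographs.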

The subject of assay [10] is Nucleic Acid. Briefly: Binding affinity to 3'-r(CUUCCAGUUUCAUAGAGA)-5' RNA assessed as fluorescence quenching measured post UV-irradiation by visual analysis. The essentials: as §1

The ΔTm is the change in melting temperature against a reference sample. Consider `Cc1cn([C@H]2C[C@H](OP(=O)(O)OC[C@H]3O[C@@H](n4ccc(N)nc4=O)C[C@@H]3OP(=O)(O)OC[C@H]3O[C@@H](n4cnc5c(N)ncnc54)C[C@@H]3OP(=O)(O)OC[C@H]3O[C@@H](n4cnc5c(N)ncnc54)C[C@@H]3OP(=O)(O)OC[C@H](Cn3cnc4cc5c(N)nc(N)nc5nc43)OP(=O)(O)OC[C@H]3O[C@@H](n4ccc(N)nc4=O)C[C@@H]3OP(=O)(O)OC[C@H]3O[C@@H](n4cnc5c(=O)[nH]c(N)nc54)C[C@@H]3OP(=O)(O)CC[C@H]3O[C@@H](n4cc(C)c(=O)[nH]c4=O)C[C@@H]3OP(=O)(O)OC[C@H]3O[C@@H](n4cnc5c(N)ncnc54)C[C@@H]3OP(=O)(O)OC[C@H]3O[C@@H](n4cc(C)c(=O)[nH]c4=O)C[C@@H]3OP(=O)(O)OC[C@H]3O[C@@H](n4ccc(N)nc4=O)C[C@@H]3OP(=O)(O)OC[C@H]3O[C@@H](n4cc(C)c(=O)[nH]c4=O)C[C@@H]3OP(=O)(O)OC[C@H]3O[C@@H](n4ccc(N)nc4=O)C[C@@H]3OP(=O)(O)OC[C@H]3O[C@@H](n4cc(C)c(=O)[nH]c4=O)C[C@@H]3O)[C@@H](COP(=O)(O)O[C@H]3C[C@H](n4cnc5c(=O)[nH]c(N)nc54)O[C@@H]3COP(=O)(O)O[C@H]3C[C@H](n4cnc5c(=O)[nH]c(N)nc54)O[C@@H]3COP(=O)(O)O[C@H]3C[C@H](n4cnc5c(N)ncnc54)O[C@@H]3COP(=O)(O)O[C@H]3C[C@H](n4cnc5c(N)ncnc54)O[C@@H]3COP(=O)(O)O[C@H]3C[C@H](n4cnc5c(=O)[nH]c(N)nc54)O[C@@H]3CO)O2)c(=O)nc1N`, for which the ΔTm in the assay with Nucleic Acid [1] was -6 °C; in the assay with Nucleic Acid [3], -6.5 °C; in the assay on Nucleic Acid [4], -5.4 °C. The result in the assay with Nucleic Acid [2] and with Nucleic Acid [6] was inactive. For the same molecule, the outcome in the assay with Nucleic Acid [5], in the assay with Nucleic Acid [7] and in the assay with Nucleic Acid [8] was Active.

Turning to `Cc1cn([C@H]2C[C@H](OP(=O)(O)OC[C@H]3O[C@@H](n4ccc(N)nc4=O)C[C@@H]3OP(=O)(O)OC[C@H]3O[C@@H](n4cnc5c(N)ncnc54)C[C@@H]3OP(=O)(O)OC[C@H]3O[C@@H](n4cnc5c(N)ncnc54)C[C@@H]3OP(=O)(O)OC[C@H]3O[C@@H](n4ccc(N)nc4=O)C[C@@H]3OP(=O)(O)OC[C@H](Cn3cnc4cc5c(N)nc(N)nc5nc43)OP(=O)(O)OC[C@H]3O[C@@H](n4cnc5c(=O)[nH]c(N)nc54)C[C@@H]3OP(=O)(O)CC[C@H]3O[C@@H](n4cc(C)c(=O)[nH]c4=O)C[C@@H]3OP(=O)(O)OC[C@H]3O[C@@H](n4cnc5c(N)ncnc54)C[C@@H]3OP(=O)(O)OC[C@H]3O[C@@H](n4cc(C)c(=O)[nH]c4=O)C[C@@H]3OP(=O)(O)OC[C@H]3O[C@@H](n4ccc(N)nc4=O)C[C@@H]3OP(=O)(O)OC[C@H]3O[C@@H](n4cc(C)c(=O)[nH]c4=O)C[C@@H]3OP(=O)(O)OC[C@H]3O[C@@H](n4ccc(N)nc4=O)C[C@@H]3OP(=O)(O)OC[C@H]3O[C@@H](n4cc(C)c(=O)[nH]c4=O)C[C@@H]3O)[C@@H](COP(=O)(O)O[C@H]3C[C@H](n4cnc5c(=O)[nH]c(N)nc54)O[C@@H]3COP(=O)(O)O[C@H]3C[C@H](n4cnc5c(=O)[nH]c(N)nc54)O[C@@H]3COP(=O)(O)O[C@H]3C[C@H](n4cnc5c(N)ncnc54)O[C@@H]3COP(=O)(O)O[C@H]3C[C@H](n4cnc5c(N)ncnc54)O[C@@H]3COP(=O)(O)O[C@H]3C[C@H](n4cnc5c(=O)[nH]c(N)nc54)O[C@@H]3CO)O2)c(=O)nc1N`, the figures for the ΔTm in the assay on Nucleic Acid [1], in the assay with Nucleic Acid [3] and with Nucleic Acid [4] were -3.9 °C, -3.2 °C and -1.1 °C, respectively. Moreover, the outcome in the assay on Nucleic Acid [2] and in the assay on Nucleic Acid [6] was inactive. The outcome in the assay on Nucleic Acid [5], with Nucleic Acid [7] and with Nucleic Acid [8] was Active.

For `Cc1cn([C@H]2C[C@H](OP(=O)(O)OC[C@H]3O[C@@H](n4ccc(N)nc4=O)C[C@@H]3OP(=O)(O)OC[C@H]3O[C@@H](n4cnc5c(N)ncnc54)C[C@@H]3OP(=O)(O)OC[C@H]3O[C@@H](n4cnc5c(N)ncnc54)C[C@@H]3OP(=O)(O)OC[C@H]3O[C@@H](n4cc(C)c(=O)[nH]c4=O)C[C@@H]3OP(=O)(O)OC[C@H](Cn3cnc4cc5c(N)nc(N)nc5nc43)OP(=O)(O)OC[C@H]3O[C@@H](n4cnc5c(=O)[nH]c(N)nc54)C[C@@H]3OP(=O)(O)CC[C@H]3O[C@@H](n4cc(C)c(=O)[nH]c4=O)C[C@@H]3OP(=O)(O)OC[C@H]3O[C@@H](n4cnc5c(N)ncnc54)C[C@@H]3OP(=O)(O)OC[C@H]3O[C@@H](n4cc(C)c(=O)[nH]c4=O)C[C@@H]3OP(=O)(O)OC[C@H]3O[C@@H](n4ccc(N)nc4=O)C[C@@H]3OP(=O)(O)OC[C@H]3O[C@@H](n4cc(C)c(=O)[nH]c4=O)C[C@@H]3OP(=O)(O)OC[C@H]3O[C@@H](n4ccc(N)nc4=O)C[C@@H]3OP(=O)(O)OC[C@H]3O[C@@H](n4cc(C)c(=O)[nH]c4=O)C[C@@H]3O)[C@@H](COP(=O)(O)O[C@H]3C[C@H](n4cnc5c(=O)[nH]c(N)nc54)O[C@@H]3COP(=O)(O)O[C@H]3C[C@H](n4cnc5c(=O)[nH]c(N)nc54)O[C@@H]3COP(=O)(O)O[C@H]3C[C@H](n4cnc5c(N)ncnc54)O[C@@H]3COP(=O)(O)O[C@H]3C[C@H](n4cnc5c(N)ncnc54)O[C@@H]3COP(=O)(O)O[C@H]3C[C@H](n4cnc5c(=O)[nH]c(N)nc54)O[C@@H]3CO)O2)c(=O)nc1N`, the result in the assay on Nucleic Acid [1], with Nucleic Acid [5] and in the assay with Nucleic Acid [9] was inactive. In addition, the values for the ΔTm in the assay on Nucleic Acid [2], with Nucleic Acid [3] and with Nucleic Acid [4] were -0.9 °C, -0.8 °C and 1 °C, respectively. Moreover, the result in the assay on Nucleic Acid [6], in the assay on Nucleic Acid [7], with Nucleic Acid [8] and with Nucleic Acid [10] was Active.

Take `Cc1cn([C@H]2C[C@H](OP(=O)(O)OC[C@H]3O[C@@H](n4ccc(N)nc4=O)C[C@@H]3OP(=O)(O)OC[C@H]3O[C@@H](n4cnc5c(N)ncnc54)C[C@@H]3OP(=O)(O)OC[C@H]3O[C@@H](n4cnc5c(N)ncnc54)C[C@@H]3OP(=O)(O)OC[C@H](Cn3cnc4cc5c(N)nc(N)nc5nc43)OP(=O)(O)OC[C@H]3O[C@@H](n4cnc5c(N)ncnc54)C[C@@H]3OP(=O)(O)OC[C@H]3O[C@@H](n4cnc5c(=O)[nH]c(N)nc54)C[C@@H]3OP(=O)(O)CC[C@H]3O[C@@H](n4cc(C)c(=O)[nH]c4=O)C[C@@H]3OP(=O)(O)OC[C@H]3O[C@@H](n4cnc5c(N)ncnc54)C[C@@H]3OP(=O)(O)OC[C@H]3O[C@@H](n4cc(C)c(=O)[nH]c4=O)C[C@@H]3OP(=O)(O)OC[C@H]3O[C@@H](n4ccc(N)nc4=O)C[C@@H]3OP(=O)(O)OC[C@H]3O[C@@H](n4cc(C)c(=O)[nH]c4=O)C[C@@H]3OP(=O)(O)OC[C@H]3O[C@@H](n4ccc(N)nc4=O)C[C@@H]3OP(=O)(O)OC[C@H]3O[C@@H](n4cc(C)c(=O)[nH]c4=O)C[C@@H]3O)[C@@H](COP(=O)(O)O[C@H]3C[C@H](n4cnc5c(=O)[nH]c(N)nc54)O[C@@H]3COP(=O)(O)O[C@H]3C[C@H](n4cnc5c(=O)[nH]c(N)nc54)O[C@@H]3COP(=O)(O)O[C@H]3C[C@H](n4cnc5c(N)ncnc54)O[C@@H]3COP(=O)(O)O[C@H]3C[C@H](n4cnc5c(N)ncnc54)O[C@@H]3COP(=O)(O)O[C@H]3C[C@H](n4cnc5c(=O)[nH]c(N)nc54)O[C@@H]3CO)O2)c(=O)nc1N`: the values for the thermal shift (ΔTm) in the assay with Nucleic Acid [1], with Nucleic Acid [2] and with Nucleic Acid [3] were -3.5 °C, -2.9 °C and -3.4 °C, respectively. The result in the assay with Nucleic Acid [4] and in the assay on Nucleic Acid [8] was inactive. Besides, the outcome in the assay with Nucleic Acid [5], in the assay with Nucleic Acid [6] and in the assay on Nucleic Acid [7] was Active.

In the case of `Cc1cn([C@H]2C[C@H](OP(=O)(O)OC[C@H]3O[C@@H](n4ccc(N)nc4=O)C[C@@H]3OP(=O)(O)OC[C@H]3O[C@@H](n4cnc5c(N)ncnc54)C[C@@H]3OP(=O)(O)OC[C@H]3O[C@@H](n4cnc5c(N)ncnc54)C[C@@H]3OP(=O)(O)OC[C@H]3O[C@@H](n4cnc5c(=O)[nH]c(N)nc54)C[C@@H]3OP(=O)(O)OC[C@H](Cn3cnc4cc5c(N)nc(N)nc5nc43)OP(=O)(O)OC[C@H]3O[C@@H](n4cnc5c(=O)[nH]c(N)nc54)C[C@@H]3OP(=O)(O)CC[C@H]3O[C@@H](n4cc(C)c(=O)[nH]c4=O)C[C@@H]3OP(=O)(O)OC[C@H]3O[C@@H](n4cnc5c(N)ncnc54)C[C@@H]3OP(=O)(O)OC[C@H]3O[C@@H](n4cc(C)c(=O)[nH]c4=O)C[C@@H]3OP(=O)(O)OC[C@H]3O[C@@H](n4ccc(N)nc4=O)C[C@@H]3OP(=O)(O)OC[C@H]3O[C@@H](n4cc(C)c(=O)[nH]c4=O)C[C@@H]3OP(=O)(O)OC[C@H]3O[C@@H](n4ccc(N)nc4=O)C[C@@H]3OP(=O)(O)OC[C@H]3O[C@@H](n4cc(C)c(=O)[nH]c4=O)C[C@@H]3O)[C@@H](COP(=O)(O)O[C@H]3C[C@H](n4cnc5c(=O)[nH]c(N)nc54)O[C@@H]3COP(=O)(O)O[C@H]3C[C@H](n4cnc5c(=O)[nH]c(N)nc54)O[C@@H]3COP(=O)(O)O[C@H]3C[C@H](n4cnc5c(N)ncnc54)O[C@@H]3COP(=O)(O)O[C@H]3C[C@H](n4cnc5c(N)ncnc54)O[C@@H]3COP(=O)(O)O[C@H]3C[C@H](n4cnc5c(=O)[nH]c(N)nc54)O[C@@H]3CO)O2)c(=O)nc1N`, the ΔTm with Nucleic Acid [1] is -3.1 °C; in the assay with Nucleic Acid [2] it was -3 °C; in the assay with Nucleic Acid [4], -2.9 °C. Moreover, the result with Nucleic Acid [3] and in the assay on Nucleic Acid [7] was inactive. Moreover, the outcome with Nucleic Acid [5], in the assay on Nucleic Acid [6] and with Nucleic Acid [8] was Active.
